High-throughput results as filed in PubChem BioAssay.
APJ ag = agonists of human APJ apelin receptor; P35414; CHO-K1 APJ PathHunter beta-arrestin, luminescence; 0% DMSO wells, 100% apelin; activation, % at 20 µM; 330,000 tested, 0.11% active; AID 2520;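 active = activation more than six SD over the plate average, tested at 20 µM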;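 also: 0% = DMSO alone and 100% = apelin-13 at 10 nM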
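Assay system: CHO-K1 APJ beta-arrestin complementation cell line / Compound: single test compound dose, 20 µM final, 1% DMSO / Times: overnight seeding, 90 min compound at 25 °C, 1 h detection / Technique: beta-gal luminescence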
APJ antagonist = APJ receptor antagonism; P35414; CHO-K1 APJ beta-arrestin complementation, luminescence; inhibition, % at 20 µM; 330,000 tested, 0.32% active; AID 2521;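 active = inhibition above about 40% at 20 µM, limit read from the data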;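 also: cells challenged with 10 nM apelin-13 agonist together with compound; plate controls were apelin-13 plus DMSO wells for no effect and DMSO wells lacking apelin-13 for full effect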
CXCR6 block = blocks human CXCR6 beta-arrestin recruitment | inhibition, % at 20 µM | CHO-K1 PathHunter CXCR6 beta-arrestin, luminescence | AID 602244 | O00574 | 360,000 tested, 0.36% active; in the data active = inhibition above about 34%, passing the limit was not always enough;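 also: antagonist mode with CXCL16 agonist at 10 nM final; 0% = 10 nM CXCL16 with DMSO and 100% = unstimulated wells without agonist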
Target sequence (O00574 whole entry, looked up): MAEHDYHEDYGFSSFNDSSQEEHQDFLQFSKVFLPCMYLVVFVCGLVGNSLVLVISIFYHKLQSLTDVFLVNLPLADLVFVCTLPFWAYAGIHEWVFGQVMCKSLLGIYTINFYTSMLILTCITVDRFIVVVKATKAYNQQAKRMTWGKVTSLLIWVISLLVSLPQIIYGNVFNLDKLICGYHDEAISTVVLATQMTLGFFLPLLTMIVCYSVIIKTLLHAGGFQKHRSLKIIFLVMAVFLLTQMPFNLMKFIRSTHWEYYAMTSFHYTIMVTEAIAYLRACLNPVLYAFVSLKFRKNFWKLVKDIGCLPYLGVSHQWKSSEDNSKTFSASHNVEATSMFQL
CCR6 antag = antagonists of human CCR6 receptor; CHO-K1 CCR6 PathHunter beta-arrestin, luminescence, CCL20-stimulated; inhibition, % at 20 µM; 340,000 tested, 0.49% active; P51684;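 active = compounds whose inhibition of the agonist-driven luminescence signal at 20 µM reaches about 50%, limit read from the data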;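 also: cells stimulated with CCL20 at 14 nM final; plate controls were DMSO with CCL20 for no effect and DMSO without agonist for full effect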
EBI2 antag = EBI2 (human) antagonism; P32249; EBI2 beta-arrestin recruitment, luminescence, 7a,25-OHC stimulated; inhibition, % at 5 µM; 360,000 tested, 0.81% active; in the data active = inhibition above about 38%;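 also: enzyme fragment complementation signal reports receptor beta-arrestin coupling in cells; 0% = agonist plus DMSO wells and 100% = wells without agonist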
B2AR ag = human beta-2 adrenergic receptor agonism by FAP | Am2.2-beta2AR cells, FAP receptor internalization, flow cytometry | response, % (concentration not given with the values) | P07550 | 340,000 tested, 0.43% active;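 active = response above a set limit, near 3 SD of response in nonfluorescent compounds, cut at about 42% in these data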
APJ ag confirm = APJ receptor agonism confirmation. shares compounds with APJ ag. CHO-K1 APJ PathHunter beta-arrestin, luminescence. activation, % at 20 µM. 310 tested, 10% active. AID 2764;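 active = activation above 40%, taking the highest of four retests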;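 also: plate controls were DMSO wells for no effect and apelin-13 at 10 nM for full effect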
* hit, by the source's call. Shown are actives, neighbours in structure and some others; about 1.8% of the full set was active somewhere.

`Cc1c(C(=O)Oc2ccc(-c3cnc4ccccc4n3)cc2)cccc1[N+](=O)[O-]` gave APJ ag -2, APJ antagonist 6, CXCR6 block -4, CCR6 antag -47, EBI2 antag 11 and B2AR ag 4.
Screening COCCn1c(SCC(=O)NCCCN2CCCC2=O)nc2sc3c(c2c1=O)CCCC3 returned CXCR6 block 7, CCR6 antag -8, EBI2 antag 0 and B2AR ag -11.
`CC(C)(C)OC(=O)NCCCCCNC(=O)c1nc[nH]c1C(=O)NCc1ccc(CNC(=O)OC(C)(C)C)cc1` gave APJ ag 12*, APJ antagonist -22, CXCR6 block -26, CCR6 antag -7, EBI2 antag -39, B2AR ag 22 and APJ ag confirm 9.
`Fc1ccc2[nH]c3c(N4CCN(c5ccccc5)CC4)ncnc3c2c1` gave APJ ag 14*, APJ antagonist -10, CXCR6 block 1, CCR6 antag -3, EBI2 antag -6, B2AR ag 17 and APJ ag confirm 26.
CCCC(=O)N1CCC1(C)C(=O)Nc1cccc(OC(C)C)c1 (configuration not stated) was read as CXCR6 block -2 and EBI2 antag -19.
`O=S1(=O)CC(N2CC=CC2)CN1Cc1cn(Cc2ccc(F)cc2)nn1` (configuration not stated) gave CXCR6 block -5 and EBI2 antag -8.
Screening CCOc1cc2[nH]c(=S)n(CCN3CCCCC3CC)c(=O)c2cc1OCC (configuration not stated) returned APJ ag 78*, APJ antagonist 4, CXCR6 block 3, CCR6 antag 3, EBI2 antag 22, B2AR ag -1 and APJ ag confirm 39.
O=C(c1ccc([N+](=O)[O-])o1)N1CCN(c2nc3c(Cl)cccc3s2)CC1 was read as APJ ag 32*, APJ antagonist -22, CXCR6 block -16, CCR6 antag -6, EBI2 antag -12, B2AR ag 14 and APJ ag confirm 7.
`CC(C)(C)OC(=O)[C@H]1[C@H](c2ccc([N+](=O)[O-])cc2)C2(C(=O)c3ccccc3C2=O)C2c3ccccc3C=NN21` (some centres not stated) gave APJ ag 43*, APJ antagonist -2, CXCR6 block 2, CCR6 antag 17, EBI2 antag 9, B2AR ag 0 and APJ ag confirm 44*.
Screening CS(=O)(=O)c1ccc2nc(NC(=O)Nc3ccc(Cl)c(Cl)c3)sc2c1 returned APJ ag -1, APJ antagonist 10, CXCR6 block -3, CCR6 antag -8, EBI2 antag 1 and B2AR ag 5.
`FC(F)(F)c1cccc(CC2CN(Cc3ccccc3)Cc3ccccc3N2c2cc(Cl)cc(Cl)c2)c1` (configuration not stated) gave CXCR6 block -1 and EBI2 antag -3.
CCCCNc1c(-c2ccc(OC)c(Sc3ccc(OC)cc3)c2)nc2ccccn12 was read as APJ ag 37*, APJ antagonist -157, CXCR6 block -15, CCR6 antag -28, EBI2 antag -75, B2AR ag 28 and APJ ag confirm 23.
CCC(=O)N1CCN(c2cc(C)ccc2C)CC1 was read as APJ ag -8, APJ antagonist 17, CXCR6 block 2, CCR6 antag -8, EBI2 antag 4 and B2AR ag -3.
For Cc1nc(SCC(=O)N2CCCC2=O)nc(C)c1C the results were APJ ag 0, APJ antagonist -2, CXCR6 block -1, CCR6 antag 6, EBI2 antag -8 and B2AR ag 2.
N/C(=N\OC(=O)c1ccoc1)c1ccc(Br)cc1 was read as APJ ag 43*, APJ antagonist -163, CXCR6 block -13, CCR6 antag -35, EBI2 antag -5, B2AR ag 2 and APJ ag confirm 24.
